Measured values taken from ChEMBL document CHEMBL1128557, “Synthesis, antitumor activity, and chemical properties of silaplatin and related platinum (II) and platinum (IV) complexes derived from beta-silyl amines” (J Med Chem, 1995).

What was measured:
Tumor Cell line [1] = assay: The compound was evaluated in vitro for the log10 molecular concentration that caused 50 % of 60 human tumor cell line kills; format: ADME, cell-based
Outline: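 Human tumor cell lines (leukemia, non-small-cell lung, ovarian, renal) were preincubated 24 h. Platinum complexes were then added as five 10-fold dilutions, 0.01–100 μM, for 48 h, followed by in situ fixation and staining, with solubilized stain read spectrophotometrically. Log LC50 (50% cell kill) was averaged across cell lines within one experiment.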

Tumor Cell line [2] = assay: Evaluated in vitro for the log10 molecular concentration that caused 50 % inhibition of tumor growth of 60 human tumor cell lines; format: functional, cell-based
Outline: (§1)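 Cells preincubated 24 h, then exposed to the agent at five 10-fold dilutions (0.01–100 μM for the platinum complexes) for 48 h. Cells fixed in situ and stained; solubilized stain read spectrophotometrically. Panel of leukemia, non-small-cell lung, ovarian and renal lines. Log GI50 or TGI taken per cell line in one experiment, then averaged across lines.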

Tumor Cell line [3] = assay: Evaluated in vitro for the log10 molecular concentration that caused […] tumor growth of 60 human tumor cell lines.; format: functional, cell-based; outline: as §1

Substance	Log LC50 (Tumor Cell line [1])	GI50 (Tumor Cell line [2])	TGI (Tumor Cell line [3])
[Bis(aminomethyl)dimethylsilane]dichloroplatinum (II)	> -4.01	–	–
[Bis(aminomethyl)tetramethylenesilane]dichloropaltinum(II)	–	25.7 µM	89.1 µM
[Bis(aminomethyl)tetramethylenesilane]tetrachloropaltinum(IV)	> -4	–	–
